The source of these data is ChEMBL document CHEMBL3272132, “Centrally acting emetics. 10. Rigid dopamine congeners derived from octahydrobenzo[f]quinoline” (J Med Chem, 1976).

In data set [1] the test system is Mus musculus. The data set is described as follows: Hypothermic activity in mouse assessed as decrease in rectal temperature at 10 mg/kg, sc measured every 15 mins. Type of data set: functional. As to conditions: route subcutaneous.
Data set [2] relates to Felis catus. The data set is described as follows: Effect on 2 Hz stimulation of right cardioaccelerator nerve-induced positive chronotropic response in iv dosed cat assessed as concentration required for 50% potentiation of change in heart rate. Type of data set: functional.
Data set [3] relates to Canis familiaris. The data set is described as follows: In vivo antagonist activity at dopamine receptor in sc dosed mongrel dog assessed as inhibition of apomorphine-induced emesis pretreated for 15 mins followed by apomorphine-challenge measured after 1 hr. Format: functional. As to conditions: Canis lupus familiaris. The method in brief:
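Dogs were given compound sc 15 min before sc apomorphine hydrochloride (100 μg/kg). Emesis frequency over 1 h was compared with the apomorphine control value in the same dogs.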

The nature of data set [4]: In vivo antagonist activity at dopamine receptor in pigeon assessed as inhibition of apomorphine-induced pecking behavior administered intramuscularly for 15 mins prior to apomorphine-challenge measured after 1 hr. The following applies: Columbidae, im. Type of data set: functional. The method in brief:
(§1)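 Pigeons were pretreated im with compound 15 min before im apomorphine hydrochloride (1.6 μmol/kg), and pecking frequency was quantified. Five pigeons per dose, three antagonist doses spaced at 0.3 log intervals.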

The subject of data set [5] is Canis familiaris. The data set is described as follows: Toxicity in sc dosed mongrel dog assessed as behavioral changes. Format: organism-based, Canis lupus familiaris. As to conditions: in vivo.
The subject of data set [6] is Felis catus. The data set is described as follows: Effect on 2 Hz stimulation of right cardioaccelerator nerve-induced positive chronotropic response in cat assessed as potentiation of change in heart rate up to 3.3 umol/kg, iv. Type of data set: functional, organism-based.
For data set [7], the species on record is Felis catus. As to the kind of experiment: Effect on 2 Hz transmural stimulation of right atrium-induced positive chronotropic response in cat assessed as concentration required for 50% potentiation of change in heart rate. Type of data set: functional, Cardiac atrium. The method in brief: (§2)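 Isolated cat right atria in Feigan's solution under transmural field stimulation: 2 Hz, 5 ms pulses, maximal voltage, 10 s trains every 5 min, activating adrenergic terminals. After control heart-rate increases were established, compound was added to the bath and its effect was read 5 min later. Estimated ID50 or 50%-potentiation concentration in μM.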

The test system of data set [8] is Canis familiaris. The data set is described as follows: In vivo agonist activity at dopamine receptor in mongrel dog assessed as induction of emesis up to 5 mg/kg, sc after 1 hr. Type of data set: functional, organism-based. On the set-up: dose 5 mg/kg. As to conditions: Canis lupus familiaris. The method in brief: (§3)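 Mongrel dogs, five per dose, with doses spaced at 0.3 log intervals and given sc. Emetic episodes were counted for 1 h after dosing. Apomorphine hydrochloride served as reference standard.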

A short description of data set [9]: In vivo antagonist activity at dopamine receptor in pigeon assessed as inhibition of apomorphine-induced pecking behavior administered intramuscularly for 15 mins prior to apomorphine-challenge measured after 1 hr relative to control. Type of data set: functional, Columbidae. The method, boiled down: as §1
For data set [10], the system named is Felis catus. The data set is described as follows: Effect on 2 Hz stimulation of right cardioaccelerator nerve-induced positive chronotropic response in cat assessed as potentiation of change in heart rate up to 3.5 umol/kg, iv. Type of data set: functional, organism-based.
In data set [11] the test system is Canis familiaris. As to the kind of experiment: In vivo agonist activity at dopamine receptor in sc dosed mongrel dog assessed as induction of emesis after 1 hr relative to apomorphine. Type of data set: functional, Canis lupus familiaris. The method, boiled down:
as §3

The subject of data set [12] is Felis catus. As to the kind of experiment: Effect on 2 Hz stimulation of right cardioaccelerator nerve-induced positive chronotropic response in iv dosed cat assessed as concentration required for 50% inhibition of change in heart rate. Format: functional.
The species entered for data set [13] is Felis catus. As to the kind of experiment: Effect on 2 Hz transmural stimulation of right atrium-induced positive chronotropic response in cat assessed as inhibition of change in heart rate. Format: functional, Cardiac atrium. The method, boiled down:
as §2

Data set [14] relates to Felis catus. As to the kind of experiment: Effect on 2 Hz stimulation of right cardioaccelerator nerve-induced positive chronotropic response in iv dosed cat assessed as inhibition of change in heart rate in presence of haloperidol. Format: functional, organism-based. The method in brief: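 Cat right cardioaccelerator nerve preparation with 2 Hz stimulation and heart-rate response recorded. Haloperidol (100 μg/kg) was given iv before the iv test compound, then inhibition of the nerve-evoked heart-rate increase was assessed.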

Data set [15] relates to Columbidae. The data set is described as follows: In vivo agonist activity at dopamine receptor in pigeon assessed as induction of pecking behavior administered intramuscularly after 1 hr. Type of data set: functional, organism-based. The method, boiled down: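 Pigeons were given compound intramuscularly, and pecking frequency was recorded for 1 h afterwards. Apomorphine hydrochloride served as reference standard.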

The source made the active and inactive calls. No cut-off for these calls is given here. Where only a bound is given, the exact number is not on record here.

Usually ED50 stands for the dose that gives a 50% effect, or the effect in half of the subjects. Turning to `Br.CN1CCC[C@@H]2c3ccc(O)cc3CC[C@@H]21`, the T in [1] turned out to be 2.3 °C. For the same compound, the values for the Activity result in data set [2], in data set [5] and in [7] were “<=3.3 umol/Kg”, “Non-toxic” and 3.9 µM, respectively. The values for the ED50 in data set [3] and in data set [4] were 10 µmol/kg and 16.5 µmol/kg, respectively. The result in [6] and in data set [8] was inactive. Further, the “fold change (FC)” value in data set [9] was 0.1.

Take `COc1ccc2c(c1OC)CC[C@H]1[C@@H]2CCCN1C` (relative stereo): the ED50 in data set [4] came to 1.7 µmol/kg. In addition, the Activity entry in data set [5] was “Non-toxic”. Moreover, the outcome in data set [8] was inactive. The “fold change (FC)” value in [9] is 1.

As for `COc1ccc2c(c1OC)CC[C@H]1[C@H]2CCCN1C` (relative stereo), in [4], the ED50 stood at 15.1 µmol/kg. Also, in data set [5], the Activity entry is listed as “Non-toxic”. For the same compound, the outcome in [8] was inactive. In addition, the “fold change (FC)” value in data set [9] is 0.11.

In the case of `CN1CCC[C@@H]2c3ccccc3CC[C@@H]21` (relative stereo), the T in data set [1] is 1.6 °C. In addition, the values for the Activity entry in [2], in data set [5] and in data set [7] were “<=3.5 umol/Kg”, “Non-toxic” and 1.6 µM, respectively. In addition, the median effective dose (ED50) was determined as 8.8 µmol/kg in data set [3] and 2.7 µmol/kg in data set [4]. Moreover, the result in data set [10] and in data set [8] was inactive. In addition, the “fold change (FC)” value in [9] is recorded as 0.61.

Consider `CN1CCC[C@H]2c3ccccc3CC[C@@H]21` (relative stereo), for which the T in data set [1] was 2.6 °C. Also, the results for the Activity result in data set [2], in data set [5] and in data set [7] were “<=3.5 umol/Kg”, “Non-toxic” and 7.8 µM, respectively. For the same compound, the ED50 in data set [3] stood at 4.1 µmol/kg; in data set [4] it was 2.2 µmol/kg. For the same compound, the result in data set [10] and in data set [8] was inactive. The “fold change (FC)” value in data set [9] is 0.74.

Take `Br.CN1CCC[C@@H]2c3cccc(O)c3CC[C@@H]21` (relative stereo): the T in data set [1] was 0 °C. Also, the Activity in data set [2] was greater than 3.3 µmol/kg; in data set [5] it was “Non-toxic”. The results for the ED50 in data set [3] and in data set [4] were 6 µmol/kg and 3.8 µmol/kg, respectively. In addition, the result in data set [8] was inactive. The “fold change (FC)” value in data set [9] turned out to be 0.44.

For `Br.CN1CCC[C@H]2c3cccc(O)c3CC[C@@H]21` (relative stereo), in data set [1], the T came to 1.4 °C. In addition, the entries for the “fold change (FC)” value in data set [11] and in data set [9] were 0.03 and 0.76, respectively. Moreover, in data set [4], the ED50 stood at 2.2 µmol/kg. Also, the values for the Activity result in data set [5] and in data set [12] were “Non-toxic” and greater than 2.1 µmol/kg, respectively. Besides, the ID50 in data set [13] worked out at 1 ×10⁻¹ microM. For the same compound, the inhibition entry in data set [14] was “inactive”.

Turning to `Br.CN1CCC[C@H]2c3ccc(O)cc3CC[C@@H]21` (relative stereo), in data set [1], the T is 2.4 °C. Further, the results for the Activity result in [2], in data set [5] and in data set [7] were “<=3.3 umol/Kg”, “Non-toxic” and 12.7 µM, respectively. Also, the results for the ED50 in [3] and in data set [4] were 4.3 µmol/kg and 9 µmol/kg, respectively. Besides, the outcome in [6] and in data set [8] was inactive. For the same compound, the “fold change (FC)” value in data set [9] was 0.18.

For the compound `Br.CN1CCC[C@@H]2c3ccc(O)c(O)c3CC[C@@H]21` (relative stereo), in data set [1], the T stood at 1.6 °C. For the same compound, the “fold change (FC)” value in data set [11] came out at 0.02; in data set [9], 0.2. The ED50 in data set [4] came to 8.3 µmol/kg. Further, in data set [12], the Activity turned out to be 0.59 µmol/kg. Also, the ID50 in data set [13] is reported as 4.7 ×10⁻² microM. The inhibition result in data set [14] is “inactive”.

Turning to `Br.CN1CCC[C@H]2c3ccc(O)c(O)c3CC[C@@H]21` (relative stereo), in [1], the T was 4.4 °C. In data set [11], the “fold change (FC)” value worked out at 6.1. For the same compound, the Activity in data set [12] was found to be 0.0052 µmol/kg. Also, the ID50 in data set [13] is listed as 3.2 ×10⁻³ microM. Besides, the inhibition result in [14] is “inactive”.

In the case of `CN1CCc2cccc3c2[C@H]1Cc1ccc(O)c(O)c1-3.CN1CCc2cccc3c2[C@H]1Cc1ccc(O)c(O)c1-3.Cl.Cl.O` [APOMORPHINE HYDROCHLORIDE], in data set [1], the T is 3.6 °C. In addition, the result in [15] was Active. In addition, the Activity entry in data set [5] was “Non-toxic”.
